Results from ChEMBL document CHEMBL1152972, “Rearranged prenylated C6-C3 compounds and a highly oxygenated seco-prezizaane-type sesquiterpene from the stem bark of Illicium oligandrum” (2009).
The source made the active and inactive calls. The calls are words filed in the database; no cut-off is given here.

Key:
A2780 = test: Cytotoxicity against human A2780 cells; format: functional, cell-based
BGC-823 = test: Cytotoxicity against human BGC823 cells; format: functional, cell-based
HCT-8 = test: Cytotoxicity against human HCT8 cells; format: functional, cell-based
Bel-7402 = test: Cytotoxicity against human Bel7402 cells; format: functional, cell-based
[1] = Antiinflammatory activity in rat PMNC assessed as inhibition of platelet activating factor-induced beta-glucuronidase release at 10 uM treated 15 mins before PAF challenge; format: functional; set-up: scale not given: the % may be the effect or the level left
Procedure, shortened: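 Rat PMN suspension (2.5 × 10^6 cells/mL) preincubated with sample (stock 0.1 M in DMSO, diluted in RPMI-1640) 15 min at 37 °C, then cytochalasin B 5 min, then PAF; stopped on ice after 10 min. Supernatant incubated with phenolphthalein glucuronic acid in 0.1 M HOAc buffer pH 4.6, 37 °C, 18 h; NaOH added, A550 read; inhibitory ratio versus PAF and control wells; ginkgolide B reference.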

A549 = test: Cytotoxicity against human A549 cells; format: functional, cell-based

| SMILES | Activity (A2780) | Activity (BGC-823) | Activity (HCT-8) | Activity (Bel-7402) | Activity [1] [%] | Activity (A549) |
| --- | --- | --- | --- | --- | --- | --- |
| C=CCC1=C[C@]2(O)C[C@H](C(C)(C)O)OC2=CC1=O | inactive | inactive | inactive | inactive | 4.8 | inactive |
| C=CC[C@@H]1C[C@]2(O)C[C@H](C(C)(C)O)OC2=CC1=O [ILLIFUNONE C] | inactive | inactive | inactive | inactive | -9.4 | inactive |
| C=CC[C@H]1C[C@]2(O)C[C@H](C(C)(C)O)OC2=CC1=O [ILLIFUNONE D] | inactive | inactive | inactive | inactive | 18 | inactive |
| C=CCC1=C[C@]2(O)C[C@@H](O)C(C)(C)[C@H](C1=O)C2=O [ILLIOLIGANONE A] | inactive | inactive | inactive | inactive | -7.7 | inactive |
| C=CC[C@@]12C=C(C[C@H](O)C(C)(C)O)C(=O)C=C1OCO2 [ILLIOLIGANONE B] | inactive | inactive | inactive | inactive | 33.8 | inactive |
| C=CC[C@]1(C[C@H](O)C(C)(C)O)C=C2OCOC2=CC1=O [ILLIOLIGANONE C] | inactive | inactive | inactive | inactive | 20.1 | inactive |
| C[C@@H]1CC[C@@]2(O)[C@]13C[C@@H](OC(=O)[C@@H]3O)[C@@]1(O)C(=O)OC[C@@]21C [NEOMAJUCIN] | inactive | inactive | inactive | inactive | 22.4 | inactive |
| CO[C@]12OC[C@@]3(C)[C@@]4(O)CC[C@@H](COC(=O)c5ccccc5)[C@]4(C[C@@H](O1)[C@@]3(O)CO)[C@H]2O [OLIGANDRIORTHOLACTONE] | inactive | inactive | inactive | inactive | 15.8 | inactive |
